Assay results published in ChEMBL document CHEMBL1141374 (J Med Chem, 2007).

Tests used:
HCT-116 = test: Cytotoxicity against HCT116 cell line; format: cell-based; conditions: Homo sapiens
Procedure, shortened: (§1)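 Log-phase cells were diluted to 20 000–30 000 cells/mL, seeded, and left to attach overnight. They were then exposed to compounds at 10^–5–10^–12 M for 72 h at 37 °C in 5% CO2. Viable cells were measured by MTT, with absorbance read at 595 nm. Each compound ran in triplicate in at least three independent assays. IC50 came from nonlinear regression, and average values were reported.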

HeLa = test: Cytotoxicity against HeLa cell line; format: cell-based; conditions: Homo sapiens; procedure, shortened: as §1
Tubulin = test: Inhibition of tubulin polymerization; format: protein-complex assay, Homo sapiens
Procedure, shortened: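 Kit-based assay run per the manufacturer's instructions. Tubulin (>99% pure, 3 mg/mL) in G-PEM buffer, in a prewarmed plate with compound at 0.03–30 μM. OD340 nm read every 60 s at 37 °C for 1 h.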

[1] = Cytotoxicity against P-glycoprotein-overexpressing KB-V1 cell line; format: cell-based; conditions: Homo sapiens; procedure, shortened: as §1
[2] = Cytotoxicity against KB-3-1 cell line; format: cell-based; conditions: Homo sapiens; procedure, shortened: as §1
ZR-75-1 = test: Cytotoxicity against ZR-75-1 cell line; format: cell-based; conditions: Homo sapiens; procedure, shortened: as §1

Row | Structure (SMILES) | IC50 (HCT-116) | IC50 (HeLa) | IC50 (Tubulin) | IC50 [1] | IC50 [2] | IC50 (ZR-75-1)
1 | COc1cc(-c2nncn2-c2ccc3c(c2)CCN3C)cc(OC)c1OC | 3290 nM | 4100 nM | > 10000 nM | – | – | –
2 | COc1cc(-n2cnnc2-c2ccc3c(ccn3C)c2)cc(OC)c1OC | 24.3 nM | 18 nM | 5600 nM | 32.1 nM | 15 nM | –
3 | COc1cc2c(c(OC)c1OC)-c1ccc(OC)c(=O)cc1[C@@H](NC(C)=O)CC2 [COLCHICINE] | 2.75 nM | 1.84 nM | – | 620 nM | 3.99 nM | 522 nM
4 | COc1ccc(/C=C\c2cc(OC)c(OC)c(OC)c2)cc1O [COMBRETASTATIN A4] | 0.35 nM | 0.3 nM | – | 0.64 nM | 0.78 nM | 0.24 nM
5 | CC(=O)O[C@H]1C(=O)[C@@]2(C)[C@H]([C@H](OC(=O)c3ccccc3)[C@]3(O)C[C@H](OC(=O)[C@H](O)[C@@H](NC(=O)c4ccccc4)c4ccccc4)C(C)=C1C3(C)C)[C@]1(OC(C)=O)CO[C@@H]1C[C@@H]2O [PACLITAXEL] | – | – | – | > 10000 nM | 23.3 nM | 308 nM
